ChEMBL document CHEMBL1177650, “Synthesis, structural elucidation and in vitro antiparasitic activity against Trypanosoma cruzi and Leishmania chagasi parasites of novel tetrahydro-1-benzazepine derivatives” (Bioorg Med Chem, 2010)

Legend:
[1] = Selectivity index, CC50 for human THP1 cells to IC50 for Leishmania chagasi MHOM/BR/74/PP75 promastigotes; assay type: functional, THP-1
Outline: (§1)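 Selectivity index computed as CC50 in THP-1 cells divided by IC50 against the L. chagasi stage named in the line.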

Trypanosoma cruzi [2] = experiment: Antitrypanosomal activity against Trypanosoma cruzi 320I01 amastigotes infected in african green monkey Vero cells after 5 days by Giemsa staining; assay type: functional, organism-based; conditions: 320I01, Vero, 120 h
Outline: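 Vero cells (RPMI, 5% hiSBF, 37 °C, 5% CO2) infected 24 h with tissue-derived T. cruzi trypomastigotes at parasite:cell 10:1. Compound dilutions (top 100 μM) applied 5 days at 37 °C, 5% CO2, medium changed once at day 3. Infected cells scored per 300 cells on methanol-fixed Giemsa preparations; IC50/IC90 by sigmoidal regression; triplicates, two experiments.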

Leishmania chagasi [3] = experiment: Antileishmanial activity against Leishmania chagasi MHOM/BR/74/PP75 amastigotes infected in human THP1 cells after 5 days by Giemsa staining; assay type: functional, organism-based; conditions: MHOM/BR/74/PP75, THP-1, 120 h
Outline: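 THP-1 cells (RPMI, 5% hiSBF, 37 °C, 5% CO2) transformed, then infected 24 h with late-phase L. chagasi promastigotes at parasite:cell 10:1. Treated with compound dilutions (top 100 μM) 5 days at 37 °C, 5% CO2, medium changed once after 3 days. Infected cells counted per 300 cells on methanol-fixed Giemsa slides; IC50/IC90 by sigmoidal regression; triplicates, repeated twice.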

[4] = Selectivity index, CC50 for african green monkey Vero cells to IC50 for Trypanosoma cruzi 320I01 amastigotes; assay type: functional
Outline: (§2)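 Selectivity index computed as CC50 in Vero cells divided by IC50 against the T. cruzi stage named in the line.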

Leishmania chagasi [5] = experiment: Antileishmanial activity against Leishmania chagasi MHOM/BR/74/PP75 promastigotes after 72 hrs by haemocytometry; assay type: functional, organism-based; conditions: MHOM/BR/74/PP75, 72 h
Outline: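 Late-phase L. chagasi promastigotes, grown at 28 °C in RPMI 1640 with hemin, HEPES and 10% hiSBF, exposed to threefold serial dilutions (0.3–100 μM) for 72 h at 28 °C; untreated controls. Growth inhibition from haemocytometer counts; IC50/IC90 by sigmoidal regression; triplicates, repeated twice.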

[6] = Selectivity index, CC50 for human THP1 cells to IC50 for Leishmania chagasi MHOM/BR/74/PP75 amastigotes; assay type: functional, THP-1; outline: as §1
[7] = Cytotoxicity against african green monkey Vero cells after 72 hrs by MTT assay; assay type: cell-based; conditions: chlorocebus sabaeus
Outline: (§3)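 Vero or transformed THP-1 cells incubated with compound (0.3–300 μM) 72 h at 37 °C, 5% CO2; untreated controls. MTT read-out, formazan OD at 580 nm; % cytotoxicity = 100 × (OD control − OD treated)/OD control. CC50/CC90 by sigmoidal regression; triplicates, repeated twice. DMSO stocks 100× concentrated, diluted in medium.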

Trypanosoma cruzi [8] = experiment: Antitrypanosomal activity against Trypanosoma cruzi 320I01 epimastigotes after 72 hrs by haemocytometry; assay type: functional, organism-based; conditions: 320I01, 72 h
Outline: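 Late-phase T. cruzi epimastigotes cultured in LIT medium with hiFCS at 28 °C; threefold serial dilutions (0.3–100 μM) for 72 h at 28 °C, untreated controls. Parasites counted in a haemocytometer; IC50/IC90 by sigmoidal regression; each concentration in triplicate, two experiments.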

[9] = Selectivity index, CC50 for african green monkey Vero cells to IC50 for Trypanosoma cruzi 320I01 epimastigote; assay type: functional; outline: as §2
[10] = Cytotoxicity against human THP1 cells after 72 hrs by MTT assay; assay type: cell-based; conditions: THP-1 cells; outline: as §3

| SMILES | IC50 (Trypanosoma cruzi [2]) [µM] | IC90 (Trypanosoma cruzi [2]) [µM] | IC50 (Leishmania chagasi [3]) [µM] | IC90 (Leishmania chagasi [3]) [µM] | IC50 (Leishmania chagasi [5]) [µM] | IC90 (Leishmania chagasi [5]) [µM] | IC50 (Trypanosoma cruzi [8]) [µM] | IC90 (Trypanosoma cruzi [8]) [µM] | Selectivity Index [1] | Selectivity Index [4] | Selectivity Index [6] | CC50 at 72 h [7] [µM] | CC90 at 72 h [7] [µM] | Selectivity Index [9] | CC50 at 72 h [10] [µM] | CC90 at 72 h [10] [µM] |
| --- | --- | --- | --- | --- | --- | --- | --- | --- | --- | --- | --- | --- | --- | --- | --- | --- |
| Clc1ccc2c(c1)C[C@H]1C[C@@H](c3c(Cl)cccc3Cl)N2O1 (relative stereo) | > 98.2 | > 98.2 | > 98.2 | > 98.2 | 71 | > 100 | > 100 | > 100 | 4.15 | >0.58 | >3 | 57 | > 295 | >0.56 | > 295 | > 295 |
| COc1cccc([C@@H]2C[C@H](O)Cc3ccccc3N2)c1 (relative stereo) | > 100 | > 100 | > 100 | > 100 | 97.1 | > 100 | 30.1 | 70.2 | >3 | >3 | >3 | > 300 | > 300 | >10 | > 300 | > 300 |
| c1ccc([C@@H]2C[C@@H]3Cc4ccccc4N2O3)cc1 (relative stereo) | > 100 | > 100 | > 100 | > 100 | > 100 | > 100 | > 100 | > 100 | >3 | >3 | >3 | > 300 | > 300 | >3 | > 300 | > 300 |
| Clc1cccc([C@@H]2C[C@@H]3Cc4ccccc4N2O3)c1 (relative stereo) | > 100 | > 100 | > 100 | > 100 | 49.1 | 70.7 | 45.8 | > 100 | 2.73 | >3 | >1 | > 300 | > 300 | >6 | 134 | > 300 |
| O[C@@H]1Cc2ccccc2N[C@H](c2ccc(F)cc2)C1 (relative stereo) | > 100 | > 100 | > 100 | > 100 | > 100 | > 100 | 26.4 | 57.6 | >3 | >3 | >3 | > 300 | > 300 | >11 | > 300 | > 300 |
| O[C@@H]1Cc2ccccc2N[C@H](c2cccc(Cl)c2)C1 (relative stereo) | > 100 | > 100 | > 100 | > 100 | 41.2 | 47 | 19.6 | > 100 | 4.04 | >3 | >1 | 295 | > 300 | 15.05 | 167 | > 300 |
| O[C@@H]1Cc2ccccc2N[C@H](c2c(F)cccc2Cl)C1 (relative stereo) | > 100 | > 100 | > 100 | > 100 | > 100 | > 100 | > 100 | > 100 | >3 | >3 | >3 | > 300 | > 300 | >3 | > 300 | > 300 |
| Clc1ccc2c(c1)C[C@H]1C[C@@H](c3ccccc3)N2O1 (relative stereo) | > 100 | > 100 | > 100 | > 100 | 40.1 | 55.4 | 9 | 35.3 | >7 | >3 | >3 | > 300 | > 300 | >33 | > 300 | > 300 |
| Cc1cccc([C@@H]2C[C@@H]3Cc4ccccc4N2O3)c1 (relative stereo) | > 100 | > 100 | > 100 | > 100 | 52 | > 100 | 76.7 | > 100 | >5 | >3 | >3 | > 300 | > 300 | >4 | > 300 | > 300 |

These reach a lower IC50 (Trypanosoma cruzi [2]). Values come first.

| IC50 (Trypanosoma cruzi [2]) [µM] | IC90 (Trypanosoma cruzi [2]) [µM] | IC50 (Leishmania chagasi [3]) [µM] | IC90 (Leishmania chagasi [3]) [µM] | IC50 (Leishmania chagasi [5]) [µM] | IC90 (Leishmania chagasi [5]) [µM] | IC50 (Trypanosoma cruzi [8]) [µM] | IC90 (Trypanosoma cruzi [8]) [µM] | SMILES | Selectivity Index [1] | Selectivity Index [4] | Selectivity Index [6] | CC50 at 72 h [7] [µM] | CC90 at 72 h [7] [µM] | Selectivity Index [9] | CC50 at 72 h [10] [µM] | CC90 at 72 h [10] [µM] |
| --- | --- | --- | --- | --- | --- | --- | --- | --- | --- | --- | --- | --- | --- | --- | --- | --- |
| 50.5 | > 100 | > 100 | > 100 | > 100 | > 100 | 6.1 | 35.3 | Cc1ccc([C@@H]2C[C@H](O)Cc3cc(C)ccc3N2)cc1 (relative stereo) | >1 | >6 | >1 | > 300 | > 300 | >49 | 172 | > 300 |
| 69.9 | > 100 | > 100 | > 100 | > 100 | > 100 | 48.9 | > 100 | O[C@@H]1Cc2ccccc2N[C@H](c2c(Cl)cccc2Cl)C1 (relative stereo) | >3 | >4 | >3 | > 300 | > 300 | >6 | > 300 | > 300 |
| 60.6 | > 95.4 | > 95.4 | > 95.4 | 32.5 | 42.2 | 30.1 | > 100 | Clc1ccc2c(c1)C[C@H]1C[C@@H](c3ccc(Br)cc3)N2O1 (relative stereo) | 7.24 | >4 | >2 | > 300 | > 287 | >10 | 236 | > 287 |
| 45.3 | 90 | > 100 | > 100 | 99 | > 100 | 23.2 | 85.4 | Cc1ccc([C@@H]2C[C@@H]3Cc4cc(C)ccc4N2O3)cc1 (relative stereo) | 0.75 | 4.6 | >0.74 | 208 | > 300 | 8.97 | 74 | 126 |
| 40.2 | 104 | > 100 | > 100 | 35.2 | 41.8 | 35.4 | 85.8 | Fc1ccc2c(c1)C[C@H]1C[C@@H](c3ccc(Cl)cc3)N2O1 (relative stereo) | >8 | >7 | >3 | > 300 | > 300 | >8 | > 300 | > 300 |
| 58.6 | 96.4 | > 100 | > 100 | 40.5 | 47 | > 100 | > 100 | Fc1ccccc1[C@@H]1C[C@@H]2Cc3ccccc3N1O2 (relative stereo) | 4.93 | >5 | >2 | > 300 | > 300 | >3 | 200 | > 300 |
